Measured values taken from ChEMBL document CHEMBL1143966, “Design and synthesis of eugenol derivatives, as potent 15-lipoxygenase inhibitors” (Bioorg Med Chem, 2008).

Key:
[1] = Inhibition of soybean 15-lipoxygenase; parameters: species or system Glycine max
How it was run: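 Soybean 15-lipoxygenase with linoleic acid substrate (final 134 µM) in 0.1 M borate buffer pH 9 at 20 ± 1 °C. Absorbance read at 234 nm for 60 s after enzyme addition. Inhibitor plus linoleic acid served as blank. At least six controls and three tubes per inhibitor solution. Enzyme kept on ice, with controls run at intervals. IC50 from linear interpolation around 50% activity.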

[2] = Partition coefficient, log P of the compound; assay type: physicochemical; conditions: octanol/water

| Compound | IC50 [1] | logP [2] |
| --- | --- | --- |
| C=CCc1ccc(OC(=O)c2ccc(C)cc2)c(OC)c1 | 14.6 µM | 2.87 |
| C=CCc1ccc(OC(=O)c2ccccc2)c(OC)c1 [EUGENYL BENZOAT] | 4.4 µM | 2.25 |
| C=CCc1ccc(OC(=O)C2CCCCC2)c(OC)c1 | 2.2 µM | 3.52 |
| C=CCc1ccc(OC(=O)c2cccc(Cl)c2)c(OC)c1 | 5.2 µM | 2.79 |
| C=CCc1ccc(OC(=O)c2cccc(C)c2)c(OC)c1 | 11.4 µM | 2.87 |
| C=CCc1ccc(OC(=O)c2ccc(F)cc2)c(OC)c1 | 7.2 µM | 2.7 |
| C=CCc1ccc(OC(=O)C23CC4CC(CC(C4)C2)C3)c(OC)c1 | 0.017 µM | 4.82 |
| C=CCc1ccc(OC(=O)c2cccc(OC)c2)c(OC)c1 | 23 µM | 1.86 |

The remaining compounds from weak to strong by IC50 [1], led by results:

| IC50 [1] | logP [2] | Compound |
| --- | --- | --- |
| 168 µM | 2.79 | C=CCc1ccc(OC(=O)c2ccccc2Cl)c(OC)c1 |
| 134 µM | 2.79 | C=CCc1ccc(OC(=O)c2ccc(Cl)cc2)c(OC)c1 |
| 77.2 µM | 2.87 | C=CCc1ccc(OC(=O)c2ccccc2C)c(OC)c1 |
| 34.6 µM |  | C=CCc1ccc(O)c(OC)c1 [EUGENOL] |
| 33.3 µM | 0.86 | C=CCc1ccc(OC(=O)c2ccccn2)c(OC)c1 |
| 19 µM | 1.86 | C=CCc1ccc(OC(=O)c2ccc(OC)cc2)c(OC)c1 |
| 6.7 µM | 2.7 | C=CCc1ccc(OC(=O)c2ccccc2F)c(OC)c1 |
| 2.3 µM | 0.86 | C=CCc1ccc(OC(=O)c2ccncc2)c(OC)c1 |
| 2.1 µM | 2.7 | C=CCc1ccc(OC(=O)c2cccc(F)c2)c(OC)c1 |
| 1.7 µM | 0.86 | C=CCc1ccc(OC(=O)c2cccnc2)c(OC)c1 |
